Data set [1] can be described thus: Solubility of the compound in PBS at pH 7.4. In kind it is physicochemical.
Data set [2] has as its target Insulin-degrading enzyme (Homo sapiens) (UniProt P14735). Kind of data set: Inhibition of IDE in immortalized human hepatocytes assessed as effect on insulin-induced PEPCK mRNA expression at 10 uM after 24 hrs by quantitative RT-PCR analysis. In kind it is cell-based. Set-up: scale not given: the % may be the effect or the level left. The note with it: Hepatocyte.
Data set [3] has the same target. Kind of data set: Inhibition of IDE in human SH-SY5Y cells expressing human APP751 with Swedish mutant/human […] assessed as increase of amyloid beta (1 to 40) level after 24 to 48 hrs by ELISA. In kind it is cell-based. In a few lines: (§1)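 SH-SY5Y APPswe and APPwt lines kept in DMEM with 10% fetal calf serum, 2 mM L-glutamine, 5% CO2, 37 °C. Seeded at 1.94 10^5 cells/well and treated 24 h later with vehicle or drug at 0.1 or 10 μM (from 10 mM DMSO stock) for 24 h and 48 h. Medium cleared by centrifugation and assayed by ELISA. Aβ1-42 used 100 μL of medium undiluted; Aβ1-40 used 10 μL diluted 1:10. Duplicates in three independent experiments, normalized to untreated cells.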

Data set [4] has as its target T1, Insulin-degrading enzyme (Mus musculus) (UniProt Q9JHR7).
T1 sequence (whole entry): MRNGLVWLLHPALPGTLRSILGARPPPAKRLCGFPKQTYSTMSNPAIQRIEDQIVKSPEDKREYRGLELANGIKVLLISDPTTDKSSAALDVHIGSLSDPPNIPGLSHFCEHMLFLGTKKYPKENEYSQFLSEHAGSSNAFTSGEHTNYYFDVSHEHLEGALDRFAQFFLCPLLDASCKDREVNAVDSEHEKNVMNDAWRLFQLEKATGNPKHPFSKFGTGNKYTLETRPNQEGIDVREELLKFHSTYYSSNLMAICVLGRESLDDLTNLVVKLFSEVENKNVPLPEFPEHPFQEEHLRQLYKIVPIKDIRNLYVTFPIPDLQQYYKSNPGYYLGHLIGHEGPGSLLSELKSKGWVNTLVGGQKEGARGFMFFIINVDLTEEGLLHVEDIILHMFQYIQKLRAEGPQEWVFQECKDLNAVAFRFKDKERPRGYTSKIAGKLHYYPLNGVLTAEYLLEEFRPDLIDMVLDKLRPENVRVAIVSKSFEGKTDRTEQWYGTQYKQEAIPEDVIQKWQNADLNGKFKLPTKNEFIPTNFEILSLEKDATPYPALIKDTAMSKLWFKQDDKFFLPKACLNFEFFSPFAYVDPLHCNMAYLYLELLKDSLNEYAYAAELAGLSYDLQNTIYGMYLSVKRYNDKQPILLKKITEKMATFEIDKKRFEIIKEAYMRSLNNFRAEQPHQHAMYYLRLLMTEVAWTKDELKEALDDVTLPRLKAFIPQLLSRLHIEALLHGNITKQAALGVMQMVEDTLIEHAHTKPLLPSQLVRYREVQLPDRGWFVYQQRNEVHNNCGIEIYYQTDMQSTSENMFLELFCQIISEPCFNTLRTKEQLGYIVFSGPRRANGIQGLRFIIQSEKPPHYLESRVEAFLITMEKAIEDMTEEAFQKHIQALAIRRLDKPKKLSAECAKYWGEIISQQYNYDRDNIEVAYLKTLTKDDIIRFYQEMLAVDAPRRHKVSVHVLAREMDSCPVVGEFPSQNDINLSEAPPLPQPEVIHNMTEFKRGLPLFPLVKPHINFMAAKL
Briefly: Inhibition of IDE in mouse Min6 cells assessed as effect on 11 mM of glucose-induced insulin secretion at 10 uM after 24 hrs by ELISA. In kind it is cell-based.

In data set [5] the target is T1, Insulin-degrading enzyme (Mus musculus). Kind of data set: Inhibition of IDE in mouse Min6 cells assessed as effect on 2.8 mM of glucose-induced insulin secretion at 10 uM after 24 hrs by ELISA. In kind it is cell-based.
In the next data set the target is T2, Insulin-degrading enzyme (Homo sapiens, UniProt P14735).
T2 sequence (P14735 whole entry): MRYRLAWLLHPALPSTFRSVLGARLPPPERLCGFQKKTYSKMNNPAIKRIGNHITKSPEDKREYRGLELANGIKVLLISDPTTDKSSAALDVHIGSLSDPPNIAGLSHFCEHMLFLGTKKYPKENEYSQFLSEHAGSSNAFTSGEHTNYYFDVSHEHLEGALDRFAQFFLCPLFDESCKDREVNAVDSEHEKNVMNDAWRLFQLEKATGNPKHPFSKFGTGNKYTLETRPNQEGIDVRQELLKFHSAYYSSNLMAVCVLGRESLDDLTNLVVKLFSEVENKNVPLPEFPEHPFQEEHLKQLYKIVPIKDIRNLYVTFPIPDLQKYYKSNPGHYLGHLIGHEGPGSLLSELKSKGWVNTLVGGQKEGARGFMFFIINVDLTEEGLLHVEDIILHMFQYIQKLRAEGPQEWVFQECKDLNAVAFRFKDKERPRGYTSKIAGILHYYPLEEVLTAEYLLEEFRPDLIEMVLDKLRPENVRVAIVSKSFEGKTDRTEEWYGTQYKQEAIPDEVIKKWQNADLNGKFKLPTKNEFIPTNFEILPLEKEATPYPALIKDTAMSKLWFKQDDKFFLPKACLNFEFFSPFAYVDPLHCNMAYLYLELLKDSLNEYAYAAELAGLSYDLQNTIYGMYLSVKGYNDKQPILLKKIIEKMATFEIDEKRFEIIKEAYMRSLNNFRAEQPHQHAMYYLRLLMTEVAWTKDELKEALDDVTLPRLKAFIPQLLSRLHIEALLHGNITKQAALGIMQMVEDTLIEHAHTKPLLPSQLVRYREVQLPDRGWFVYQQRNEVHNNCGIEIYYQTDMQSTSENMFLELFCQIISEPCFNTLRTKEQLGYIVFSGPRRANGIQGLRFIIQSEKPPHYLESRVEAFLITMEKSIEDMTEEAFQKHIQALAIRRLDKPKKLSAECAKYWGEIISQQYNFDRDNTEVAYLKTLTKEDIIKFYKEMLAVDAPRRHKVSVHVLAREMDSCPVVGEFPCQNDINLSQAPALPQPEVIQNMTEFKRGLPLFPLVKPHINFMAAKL
Kind of data set: Inhibition of human recombinant IDE-mediated amyloid beta (16 to 23) hydrolysis using ATTO 655-Cys-Lys-Leu-Val-Phe-Phe-Ala-Glu-Asp-Trp as substrate preincubated for 10 mins measured after 30 mins by spectrophotometer analysis.

Data set [6] in a line: Apparent permeability across human Caco2 cells at 10 uM after 1 hr by LC-MS/MS analysis. In kind it is ADME, cell-based. The note with it: Caco-2. On the technique in general: Caco-2 monolayers are a common model of the intestinal barrier.
Data set [7] addresses Insulin-degrading enzyme (Homo sapiens) (UniProt P14735). Kind of data set: Inhibition of IDE in human SH-SY5Y cells expressing human APP751 with Swedish mutant/human […] assessed as effect on CTFs level after 24 to 48 hrs by Western blot. (In general: A western blot detects proteins with antibodies after separation by electrophoresis.)
For data set [8], the target named is T1, Insulin-degrading enzyme (Mus musculus). Kind of data set: Inhibition of IDE in mouse Min6 cells assessed as effect on 20 mM of glucose-induced insulin secretion at 10 uM after 24 hrs by ELISA. In kind it is cell-based.
The target in data set [9] is Insulin-degrading enzyme (Homo sapiens) (UniProt P14735). Briefly: Inhibition of IDE in human SH-SY5Y cells expressing human APP751 with Swedish mutant/human […] assessed as effect on APP holoproteins level after 24 to 48 hrs by Western blot.
For data set [10] the target is unchanged. Briefly: Inhibition of IDE in human SH-SY5Y cells expressing human APP751 with Swedish mutant/human […] assessed as increase of amyloid beta (1 to 42) level after 24 to 48 hrs by ELISA. In kind it is cell-based. The essentials:
as §1
For orientation: ELISA stands for enzyme-linked immunosorbent assay.

For data set [11] the target is unchanged. Kind of data set: Inhibition of human recombinant IDE-mediated insulin hydrolysis assessed as residual insulin level at 100 uM preincubated for 10 mins measured after 30 mins by spectrophotometer analysis.
The test system of another data set is Plasma. Briefly: Prodrug conversion in mouse plasma assessed as half life of BDM43079 formation at 10 uM by LC-MS/MS analysis. In kind it is ADME, cell-free.
Data set [12] is described as follows: Prodrug conversion in IHH cell culture medium assessed as half life of BDM43079 formation at 10 uM by LC-MS/MS analysis. In kind it is ADME, cell-based. To be noted: human, hh. The essentials: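 Conversion to the active acid followed in William's E medium with 10% fetal calf serum.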
Data set [13] is described as follows: PBS-octanol partition coefficient, log D of the compound. In kind it is physicochemical.

Converted amounts (≈) assume the structure as drawn. The source made the active and inactive calls. The rule behind the calls is not given here. Where only a bound is given, the exact number is not on record here.

On to `CNC(=O)[C@H](Cc1c[nH]cn1)NC(=O)CN(CCCc1ccccc1)CC(=O)OC`, for which, in data set [1], the concentration in solution (solubility) was 74 µM (≈ 30.7 µg/mL). The Activity in [2] is 62%; in data set [4], 78.8 µg/L; in data set [5], 21.2 µg/L; in data set [8], 132 µg/L; in data set [11] it was 50%. Moreover, the inhibition result in [3] and in data set [10] was “Dose-dependent effect” in each case. Moreover, the IC50 (as a rule, the point on the concentration scale where inhibition reaches its midpoint) on Insulin-degrading enzyme is over 100 µM. Also, the Papp (commonly a coefficient for how fast a substance crosses the barrier) at 1 h, 10 µM in [6] turned out to be 0.2 ×10⁻⁶ cm/s. The inhibition entry in data set [7] and in data set [9] was “inactive” each time. Moreover, the figures for the t1/2 (in the data set with Plasma; in data set [12]) were 6 min and 11.3 h, respectively. Also, in data set [13], the logD – broadly, lipophilicity at a set pH, counting ionised and neutral species – amounted to 1.1.

Source of the values: ChEMBL document CHEMBL3232818, “Imidazole-derived 2-[N-carbamoylmethyl-alkylamino]acetic acids, substrate-dependent modulators of insulin-degrading enzyme in amyloid-β hydrolysis” (Eur J Med Chem, 2014).
